From ChEMBL document CHEMBL1255525, “Fluorinated 2'-hydroxychalcones as garcinol analogs with enhanced antioxidant and anticancer activities” (Bioorg Med Chem Lett, 2010)
pIC50: −log10 of the molar value.

How the values were obtained:
BXPC-3 = test: Cytotoxicity against human BxPC3 cells expressing COX2 after 24 hrs by MTT assay; type: functional, cell-based; conditions: BXPC-3, 24 h
Outline: (§1)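 Cells grown at 37 °C, 5% CO₂, with penicillin (50 U/ml), streptomycin and 10% fetal calf serum; lines STR-authenticated. 3 × 10³ cells seeded per well. Compounds in DMSO added 24 h after seeding. Eight replicate wells per treatment; experiments repeated at least three times. End-point: MTT 0.5 mg/ml, 2 h at 37 °C, then DMSO 30 min at room temperature; absorbance read.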

[1] = Lipophilicity, log P of the compound; type: physicochemical; conditions: octanol/water
[2] = Antioxidant activity against superoxide dismutase like activity after 15 mins by NBT spectrometric assay; type: functional
Outline: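 Superoxide-scavenging (SOD-like) activity by NBT method, run in triplicate. Mix of 2.1 ml 0.2 M Tris buffer and 1 ml NBT with test solution, held on ice 15 min. KO₂ (1.5 ml) then added with stirring. Absorbance at 560 nm read every 30 s over 5 min. Ascorbic acid as standard.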

BT-20 = test: Cytotoxicity against human estrogen receptor-deficient BT20 cells after 24 hrs by MTT assay; type: functional, cell-based; conditions: BT-20, 24 h; outline: as §1

Row | Compound | pIC50 (BXPC-3) | logP [1] | pIC50 [2] | pIC50 (BT-20)
1 | O=C(/C=C/c1ccc(F)c(F)c1)c1ccccc1O | 4.57 | 3.51 | 5.25 | 4.48
2 | O=C(/C=C/c1ccc(O)cc1O)c1ccccc1O | 4.16 | 2.42 | 5.22 | 4.28
3 | O=C(/C=C/c1ccc(F)cc1F)c1ccccc1O | 4.73 | 3.51 | 5.28 | 4.58
4 | O=C(/C=C/c1ccc(O)c(O)c1O)c1ccccc1O | 3.67 | 2.03 | 4.86 | 4.21
5 | O=C(/C=C/c1ccc(F)c(F)c1F)c1ccccc1O | 4.46 | 3.67 | 5.14 | 4.25
6 | O=C(/C=C/c1ccc(O)c(O)c1)c1ccccc1O | 4.11 | 2.42 | 5.03 | 4.19
7 | O=C1O[C@H]([C@@H](O)CO)C(O)=C1O [ASCORBIC ACID] |  |  | 5.27 | 
8 | O=C(/C=C/c1ccccc1)c1ccccc1 [CHALCONE] |  | 3.2 |  | 
